Our source for the Activity and inhibition values is ChEMBL document CHEMBL1800058, “Lathyrane diterpenoids from the roots of Euphorbia micractina and their biological activities” (J Nat Prod, 2011).

Activity calls are given as the source filed them. The calls are words filed in the database; no cut-off is given here.

The subject of assay [1] is Human immunodeficiency virus 1. The experiment in a line: Antiviral activity against HIV1 harboring vesicular stomatitis virus glycoprotein infected in human 293T cells assessed as inhibition of viral replication at 10 uM after 48 hrs by luciferase activity based luminometer analysis. The assay is classed as functional, organism-based.
Assay [2] deals with Aorta. Kind of assay: Vasorelaxant activity in Sprague-Dawley rat […] thoracic aorta assessed as inhibition of phenylephrine-induced vasoconstriction at 10^-6 M relative to control. The assay is classed as functional. The arrangement: scale not given: the % may be the effect or the level left. A digest of the protocol:
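Read-out was percent relaxation of phenylephrine-precontracted vessels. Verapamil served as the positive control at the same test concentration.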

Assay [3] concerns the target T1, Tyrosine-protein phosphatase non-receptor type 1 (Homo sapiens) (UniProt P18031).
T1 sequence (whole entry): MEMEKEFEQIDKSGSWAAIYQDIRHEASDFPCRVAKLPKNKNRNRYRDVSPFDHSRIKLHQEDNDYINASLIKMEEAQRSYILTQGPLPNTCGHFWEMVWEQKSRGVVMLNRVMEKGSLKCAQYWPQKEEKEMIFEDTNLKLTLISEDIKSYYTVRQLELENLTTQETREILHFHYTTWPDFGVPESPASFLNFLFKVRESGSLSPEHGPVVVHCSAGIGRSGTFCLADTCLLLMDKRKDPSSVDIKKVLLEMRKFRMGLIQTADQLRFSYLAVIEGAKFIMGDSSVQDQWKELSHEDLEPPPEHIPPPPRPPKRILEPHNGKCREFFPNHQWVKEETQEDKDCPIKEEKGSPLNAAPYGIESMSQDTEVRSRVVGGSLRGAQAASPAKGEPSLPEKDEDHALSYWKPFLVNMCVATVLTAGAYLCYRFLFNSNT
The experiment in a line: Inhibition of human recombinant GST-tagged PTP1B assessed as conversion of para-nitrophenyl phosphate to para-nitrophenol at 10^-6 M after 10 mins by microplate spectrophotometer analysis.

In assay [4] the test system is Liver microsomes. Kind of assay: Antioxidant activity against Fe2+-cystine-induced lipid peroxidation in rat liver microsomes at 10^-6 M after 15 mins by thiobarbituric acid method. The assay is classed as functional. The note with it: Microsome. Background: Liver microsomes are vesicles of endoplasmic reticulum, rich in cytochrome P450 enzymes.
In assay [5] the test system is Bel-7402. Kind of assay: Cytotoxicity against human Bel7402 cells at 10^-6 M after 96 hrs by MTT assay. Type of assay: functional, cell-based.
Assay [6] has as its system A549. The experiment in a line: Cytotoxicity against human A549 cells at 10^-6 M after 96 hrs by MTT assay. Type of assay: functional, cell-based.
Assay [7] concerns BGC-823. Kind of assay: Cytotoxicity against human BGC823 cells at 10^-6 M after 96 hrs by MTT assay. The assay is classed as functional, cell-based. (In general: Tetrazolium assays rely on reduction of a dye to a coloured formazan, in cell work by metabolically active cells.)
For assay [8], the system named is MCF7. Kind of assay: Cytotoxicity against human MCF7 cells at 10^-6 M after 96 hrs by MTT assay. The assay is classed as functional, cell-based.
In assay [9] the test system is KETR3. The experiment in a line: Cytotoxicity against human Ketr3 cells at 10^-6 M after 96 hrs by MTT assay. Type of assay: functional, cell-based.
Assay [10] has as its system HCT-8. Kind of assay: Cytotoxicity against human HCT8 cells at 10^-6 M after 96 hrs by MTT assay. Type of assay: functional, cell-based.

For `C=C1CC[C@H]2[C@H](/C=C(\C)C(=O)[C@@]3(OC(=O)/C=C/c4ccccc4)C[C@H](C)[C@H](O)[C@@H]3[C@H]1O)C2(C)C`, the result in assay [1], in [4], in [5], in assay [6], in assay [7] and in assay [8] was inactive. Also, the result in assay [9] and in assay [10] was inactive. Further, in [2], the Activity was under 30%. Besides, the inhibition result in assay [3] was “inactive”.
In the case of `CC(=O)O[C@]12C[C@H](C)[C@H](O)[C@@H]1[C@H]1O[C@]1(C)CC[C@H]1[C@H](/C=C(\C)C2=O)C1(C)C`, the result in assay [1], in assay [4], in assay [5], in [6], in [7] and in [8] was inactive. The outcome in assay [9] and in [10] was inactive. Moreover, the Activity in [2] was under 30%. In addition, in [3], the inhibition result was “inactive”.
`C/C1=C\[C@H]2[C@H](CC[C@@]3(C)O[C@@H]3[C@H]3[C@@H](OC(=O)c4ccccc4)[C@@H](C)C[C@]3(O)C1=O)C2(C)C`: the result in assay [1], in [4], in [5], in assay [6], in assay [7] and in assay [8] was inactive. Further, the result in assay [9] and in assay [10] was inactive. Moreover, the Activity in assay [2] is reported as 48%. Further, the inhibition result in assay [3] was “inactive”.
Take `C/C1=C/C[C@H]2[C@@H](/C=C(\C)C(=O)[C@@]3(OC(=O)c4ccccc4)C[C@H](C)[C@H](O)[C@@H]3[C@@H]1O)C2(C)C`: in assay [1], the result was inactive. Also, the Activity in assay [2] was 53%.
In the case of `CC(=O)O[C@H]1/C(C)=C\C[C@H]2[C@H](/C=C(\C)C(=O)[C@@]3(OC(=O)c4ccccc4)C[C@H](C)[C@H](O)[C@H]13)C2(C)C`, the outcome in assay [1], in assay [4], in [5], in assay [6], in assay [7] and in [8] was inactive. Further, the result in [9] and in [10] was inactive. For the same compound, the Activity in assay [2] worked out at 50%. The inhibition result in [3] was “inactive”.
`COc1ccc(CCN(C)CCCC(C#N)(c2ccc(OC)c(OC)c2)C(C)C)cc1OC` (configuration not stated) [VERAPAMIL]: the Activity in assay [2] was 44%.
Consider `C/C1=C\[C@H]2[C@H](CC[C@@]3(C)O[C@@H]3[C@H]3[C@@H](OC(=O)c4ccccc4)[C@@H](C)C[C@]3(OC(=O)c3ccccc3)C1=O)C2(C)C`, for which the outcome in assay [1], in assay [4], in assay [5], in assay [6], in assay [7] and in assay [8] was inactive. Also, the outcome in assay [9] and in assay [10] was inactive. The Activity in assay [2] is given as under 30%. For the same compound, in [3], the inhibition entry was “inactive”.
In the case of `CC(=O)O[C@@H]1[C@@H]2[C@H]3O[C@]3(C)CC[C@H]3[C@H](/C=C(\C)C(=O)[C@@]2(O)C[C@@H]1C)C3(C)C`, the result in [1], in assay [4], in [5], in assay [6], in assay [7] and in assay [8] was inactive. The result in [9] and in assay [10] was inactive. Moreover, the Activity in assay [2] was under 30%. In addition, the inhibition entry in assay [3] was “inactive”.
Turning to `C/C1=C\[C@H]2[C@H](CC[C@@]3(C)O[C@@H]3[C@H]3[C@@H](OC(=O)/C=C/c4ccccc4)[C@@H](C)C[C@]3(O)C1=O)C2(C)C`, the result in assay [1], in assay [4], in assay [5], in [6], in [7] and in [8] was inactive. Besides, the result in assay [9] and in assay [10] was inactive. For the same compound, the Activity in [2] is listed as under 30%. The inhibition entry in assay [3] was “inactive”.
As to `CC(=O)O[C@@H]1[C@@H]2[C@H]3O[C@]3(C)CC[C@H]3[C@H](/C=C(\C)C(=O)[C@@]2(OC(=O)c2ccccc2)C[C@@H]1C)C3(C)C`, the outcome in assay [1], in assay [4], in [5], in assay [6], in assay [7] and in [8] was inactive. Moreover, the result in assay [9] and in [10] was inactive. Further, in assay [2], the Activity came out at 41%. In addition, in [3], the inhibition entry is “inactive”.
As for `C/C1=C\[C@H]2[C@@H](OC(=O)/C=C/c3ccccc3)[C@@H](C)C[C@]2(O)C(=O)/C(C)=C/[C@H]2[C@H](CC1)C2(C)C`, the outcome in assay [1], in assay [4], in assay [5], in assay [6], in assay [7] and in assay [8] was inactive. Further, the result in assay [9] and in assay [10] was inactive. For the same compound, in [2], the Activity is given as under 30%. In addition, in [3], the inhibition entry was “inactive”.
Turning to `C/C1=C/C[C@H]2[C@H](/C=C(\C)C(=O)[C@@]3(O)C[C@H](C)[C@H](O)[C@@H]3[C@H]1OC(=O)/C=C/c1ccccc1)C2(C)C`, the outcome in assay [1], in assay [4], in assay [5], in assay [6], in [7] and in assay [8] was inactive. The result in [9] and in assay [10] was inactive. The Activity in assay [2] is on record as under 30%. Besides, the inhibition result in assay [3] is “inactive”.
Take `CC(=O)O[C@@H]1[C@@H]2[C@H]3O[C@]3(C)CC[C@H]3[C@H](/C=C(\C)C(=O)[C@@]2(OC(C)=O)C[C@@H]1C)C3(C)C`: the outcome in assay [1], in [4], in assay [5], in assay [6], in assay [7] and in [8] was inactive. Moreover, the result in [9] and in assay [10] was inactive. For the same compound, the Activity in [2] was under 30%. Moreover, the inhibition entry in [3] is “inactive”.
Regarding `C/C1=C/C[C@H]2[C@H](/C=C(\C)C(=O)[C@@]3(OC(=O)/C=C/c4ccccc4)C[C@H](C)[C@@H]4OC(C)(C)O[C@@H]1[C@@H]43)C2(C)C`, in assay [2], the Activity is on record as under 30%. Also, the inhibition result in assay [3] was “inactive”. In addition, the outcome in assay [4], in assay [5], in [6], in assay [7], in [8] and in assay [9] was inactive. For the same compound, the result in assay [10] was inactive.
Regarding `C/C1=C\[C@H]2[C@@H](O)[C@@H](C)C[C@]2(OC(=O)c2ccccc2)C(=O)/C(C)=C/[C@H]2[C@H](CC1)C2(C)C`, the outcome in [1], in assay [4], in [5], in [6], in assay [7] and in assay [8] was inactive. Also, the outcome in [9] and in assay [10] was inactive. Further, the Activity in assay [2] was 42%. Moreover, the inhibition result in [3] was “inactive”.
